Test results as given in ChEMBL document CHEMBL4177755, “Combating Drug-Resistant Fungi with Novel Imperfectly Amphipathic Palindromic Peptides” (J Med Chem, 2018).
The source made the active and inactive calls. The rule behind the calls is not given here.

Assays:
[1] = system: Candida albicans; experiment: Antifungal activity against Candida albicans cgmcc 2.2086 in presence of 12.5% human heat-inactivated serum by broth dilution method; assay type: functional
[2] = system: Candida albicans; experiment: Antifungal activity against Candida albicans cgmcc 2.2086 in presence of 25% human heat-inactivated serum by broth dilution method; assay type: functional
[3] = system: Lipid bilayer; experiment: Binding affinity to phosphatidylcholine/cholesterol large unilamellar vesicle assessed as induction of calcein leakage at 2 to 32 uM after 15 mins by spectrofluorophotometric method; details: 0.25 h
In short: (§1)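 Large unilamellar vesicles were made from PG/CL/PE (2:1:7), PC/PE/PI/ergosterol (5:4:1:2) or PC/cholesterol (10:1), loaded with 70 mM calcein in Tris/NaCl/EDTA buffer at pH 7.4, frozen and thawed 20 times, and extruded through 100 nm filters. Free dye was removed by gel filtration, and peptide-induced calcein release was measured.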

[4] = system: Lipid bilayer; experiment: Binding affinity to phosphatidylcholine/phosphatidylethanolamine/phosphatidylinositol/ergosterol large unilamellar vesicle assessed as induction of calcein leakage at 2 to 32 uM after 15 mins by spectrofluorophotometric method; in short: as §1
[5] = system: Escherichia coli; experiment: Disruption of cytoplasmic membrane electrical potential in Escherichia coli ATCC 25922 at MBC after 800 secs by DiSC3-5 dye-based fluorescence spectrophotometric method; assay type: functional, organism-based
[6] = system: Escherichia coli; experiment: Antibacterial activity against Escherichia coli ATCC 25922 after 18 hrs in presence of 12.5% human heat-inactivated serum by broth dilution method; assay type: functional; details: ATCC 25922, 18 h
[7] = system: Escherichia coli; experiment: Antibacterial activity against Escherichia coli ATCC 25922 after 18 hrs in presence of 25% human heat-inactivated serum by broth dilution method; assay type: functional; details: ATCC 25922, 18 h
[8] = system: Escherichia coli; experiment: Bactericidal activity against Escherichia coli ATCC 25922 at MBC after 5 hrs by time-kill assay; assay type: functional
In short: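 Time-kill: E. coli ATCC 25922 or C. albicans cgmcc 2.2086 was exposed to peptide at 1× MBC/MFC. At intervals, aliquots were diluted and spread on MHA (bacteria, counted after 24 h at 37 °C) or YPDA (yeast, counted after 48 h at 28 °C). Values are means of three independent assays.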

[9] = system: Escherichia coli; experiment: Induction of cell wall permeabilization in Escherichia coli ATCC 25922 assessed as increase in NPN uptake by fluorescence spectrophotometric method; assay type: functional, organism-based
In short: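 Log-phase cells at OD600 0.2 in 5 mM HEPES (pH 7.4, 5 mM glucose) were preloaded with 10 μM NPN for 30 min, then peptide was added. Fluorescence (ex 350/em 420 nm) was followed until it plateaued and converted to % NPN uptake against initial and maximal fluorescence. Triplicate.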

[10] = system: Lipid bilayer; experiment: Binding affinity to phosphatidylglycerol/cardiolipin/phosphatidylethanolamine large unilamellar vesicle assessed as induction of calcein leakage after 15 mins by spectrofluorophotometric method
In short: (§2)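 Compositions were PG/CL/PE 2:1:7 w/w/w (E. coli membrane mimic; lines 4,5) and PC/PE/PI/ergosterol 5:4:1:2 w/w/w/w (fungal membrane mimic; lines 2,3). Lipids underwent 20 freeze–thaw cycles and were extruded through 100 nm filters; free calcein was removed by gel filtration.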

[11] = system: Lipid bilayer; experiment: Binding affinity to phosphatidylcholine/phosphatidylethanolamine/phosphatidylinositol/ergosterol large unilamellar vesicle assessed as induction of calcein leakage at 32 uM after 15 mins by spectrofluorophotometric method relative to control; in short: as §2
[12] = system: Escherichia coli; experiment: Induction of membrane damage in Escherichia coli ATCC 25922 assessed as appearance of roughened and broken membrane at MBC after 1 hr by atomic force microscopy; assay type: functional, organism-based
In short: (§3)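 E. coli ATCC 25922 was treated at 1× MBC and C. albicans cgmcc 2.2086 at 1× MFC, each for 1 h. Untreated control cells were processed in parallel without peptide. Surface morphology was imaged by AFM and SEM, and ultrastructure by TEM.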

[13] = system: Candida albicans; experiment: Induction of membrane damage in Candida albicans cgmcc 2.2086 assessed as membrane creping at MFC after 1 hr by scanning electron microscopy; assay type: functional, organism-based; in short: as §3
[14] = system: Candida albicans; experiment: Induction of membrane damage in Candida albicans cgmcc 2.2086 assessed as membrane deformation at MFC after 1 hr by scanning electron microscopy; assay type: functional, organism-based; in short: as §3
[15] = system: Candida albicans; experiment: Induction of membrane damage in Candida albicans cgmcc 2.2086 assessed as intracellular content leakage at MFC after 1 hr by scanning electron microscopy; assay type: functional, organism-based
In short: (§4)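 E. coli ATCC 25922 or C. albicans cgmcc 2.2086 were treated with peptide at 1× MBC/MFC for 1 h alongside peptide-free controls, then imaged by AFM, SEM or TEM for membrane and ultrastructural changes.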

[16] = system: Candida albicans; experiment: Induction of membrane damage in Candida albicans cgmcc 2.2086 assessed as membrane deformation at MFC after 1 hr by atomic force microscopy; assay type: functional, organism-based; in short: as §3
[17] = system: Escherichia coli; experiment: Change in membrane morphology in Escherichia coli ATCC 25922 assessed as loss of intracellular contents at MBC after 1 hr by transmission electron microscopy; assay type: functional, organism-based; in short: as §4
[18] = system: Candida albicans; experiment: Induction of membrane damage in Candida albicans cgmcc 2.2086 assessed as intracellular content leakage at MFC after 1 hr by transmission electron microscopy; assay type: functional, organism-based; in short: as §4
[19] = system: Lipopolysaccharide (LPS); experiment: Displacement of BODIPY-TR-cadaverine from Escherichia coli O111:B4 LPS at 4 uM after 1 hr by spectrofluorophotometric method relative to control
In short: (§5)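 Fluorescence-based displacement assay: peptide displaces BODIPY-TR-cadaverine from LPS; polymyxin B served as the LPS-binding reference.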

[20] = system: Lipopolysaccharide (LPS); experiment: Displacement of BODIPY-TR-cadaverine from Escherichia coli O111:B4 LPS at 8 uM after 1 hr by spectrofluorophotometric method relative to control; in short: as §5
[21] = system: RAW264.7; experiment: Induction of endotoxin-neutralization in mouse RAW264.7 cells assessed as inhibition of LPS-induced nitric oxide production after 18 hrs by Griess assay; assay type: functional, cell-based
In short: (§6)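 RAW 264.7 cells were stimulated with 50 ng/mL LPS with or without peptide at various concentrations. TNF-α in supernatants was measured by ELISA and NO by Griess reagent. Mean ± SEM of three independent experiments, compared against LPS alone.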

[22] = system: RAW264.7; experiment: Induction of endotoxin-neutralization in mouse RAW264.7 cells assessed as inhibition of LPS-induced nitric oxide production at 16 uM after 18 hrs by Griess assay relative to control; assay type: functional; details: RAW264.7, 18 h; in short: as §6
[23] = system: RAW264.7; experiment: Immunostimulatory activity in mouse RAW264.7 cells assessed as induction of TNFalpha secretion by ELISA; assay type: cell-based
In short: (§7)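 RAW 264.7 macrophages were exposed to peptide at various concentrations. TNF-α in culture supernatants was measured by ELISA and NO by Griess reagent. Values are means ± SEM of three independent experiments.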

[24] = system: RAW264.7; experiment: Immunostimulatory activity in mouse RAW264.7 cells assessed as induction of nitric oxide production by Griess assay; assay type: cell-based; in short: as §7
[25] = Cytotoxicity against mouse RAW264.7 cells assessed as cell viability at 2 to 32 uM after 24 hrs by MTT assay relative to control; assay type: cell-based; details: read-out: Activity
In short: (§8)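 MTT viability assay. RAW264.7 or HEK293T cells at (1.0−2.0) × 10^5 per well were exposed to a peptide concentration series for 24 h at 37 °C in 5% CO2. MTT was then added at 0.5 mg/mL final for 4 h; formazan was dissolved in DMSO and read at 570 nm. Results average three independent trials.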

[26] = Cytotoxicity against HEK293T cells assessed as cell viability at 2 to 32 uM after 24 hrs by MTT assay relative to control; assay type: cell-based, HEK-293T; details: human, read-out: Activity; in short: as §8

CC[C@H](C)[C@H](NC(=O)CN)C(=O)NCC(=O)N[C@@H](C)C(=O)N[C@H](C(=O)N[C@@H](CC(C)C)C(=O)N[C@@H](CCCCN)C(=O)N[C@H](C(=O)N[C@@H](CC(C)C)C(=O)N[C@H](C(=O)N[C@H](C(=O)NCC(=O)N[C@@H](CC(C)C)C(=O)N1CCC[C@H]1C(=O)N[C@@H](C)C(=O)N[C@@H](CC(C)C)C(=O)N[C@H](C(=O)N[C@@H](CO)C(=O)N[C@@H](Cc1c[nH]c2ccccc12)C(=O)N[C@H](C(=O)N[C@@H](CCCCN)C(=O)N[C@@H](CCCNC(=N)N)C(=O)N[C@@H](CCCCN)C(=O)N[C@@H](CCCNC(=N)N)C(=O)N[C@@H](CCC(N)=O)C(=O)N[C@@H](CCC(N)=O)C(N)=O)[C@@H](C)CC)[C@@H](C)CC)[C@@H](C)O)[C@@H](C)O)C(C)C)C(C)C [MELITTIN]
MIC [1]: 32 µM | MIC [2]: 32 µM | Activity [3]: Active | Activity [4]: Active | Activity [5]: Active

H-RRIRIIIRIRR-NH2
MIC [6]: 4 µM | MIC [7]: 4 µM | MIC [1]: 2 µM | MIC [2]: 4 µM | Activity [8]: >99.99% | Activity [9]: Dose-dependent effect | Activity [10]: Dose-dependent effect | Activity [11]: 62% | Activity [3]: Not Active | Activity [12]: Active | Activity [13]: Active | Activity [14]: Active | Activity [15]: Active | Activity [16]: Active | Activity [17]: Active | Activity [18]: Active | inhibition [19]: 68% | inhibition [20]: 95% | inhibition [21]: Dose-dependent effect | inhibition at 16 µM [22]: 100% | Activity [23]: Non-Toxic | Activity [24]: Non-Toxic

H-RWWRRWRRWWR-NH2
viability at 24 h, up to 32 µM [25]: 70 to 80% | viability at 24 h, up to 32 µM [26]: 70 to 80%

H-WWRRWRRWW-NH2
viability at 24 h, up to 32 µM [25]: 70 to 80% | viability at 24 h, up to 32 µM [26]: 70 to 80%
